ERAP1 HTS inh – ERAP1 (human) enzyme inhibition | recombinant ERAP1, Leu-AMC fluorescence, 60 min | inhibition, % at 10.7 µM | 0.15% of 340,000 active | Q9NZ08 | AID 652197;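 active = mean replicate inhibition of at least 30%, or all replicates individually reaching that 30% level; inactive = mean below 30% and not every replicate reaching it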;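 note: 0% = neutral control wells and 100% = L-leucinethiol positive control wells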
MLL AF4-AF9 inh – blocks AF4 peptide binding to human AF9; P42568; AlphaScreen, biotin-AF4 peptide binding to FLAG-AF9; inhibition, % at 10 µM; 0.47% of 350,000 active; AID 651704;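 active = every replicate reaching a set inhibition limit, whatever the replicate mean, cut at about 25% in these data; inconclusive = mean inhibition reaches that limit but some replicates miss it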;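 note: 0% = plate neutral control median and 100% = total signal loss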
Target sequence (P42568 whole entry, looked up): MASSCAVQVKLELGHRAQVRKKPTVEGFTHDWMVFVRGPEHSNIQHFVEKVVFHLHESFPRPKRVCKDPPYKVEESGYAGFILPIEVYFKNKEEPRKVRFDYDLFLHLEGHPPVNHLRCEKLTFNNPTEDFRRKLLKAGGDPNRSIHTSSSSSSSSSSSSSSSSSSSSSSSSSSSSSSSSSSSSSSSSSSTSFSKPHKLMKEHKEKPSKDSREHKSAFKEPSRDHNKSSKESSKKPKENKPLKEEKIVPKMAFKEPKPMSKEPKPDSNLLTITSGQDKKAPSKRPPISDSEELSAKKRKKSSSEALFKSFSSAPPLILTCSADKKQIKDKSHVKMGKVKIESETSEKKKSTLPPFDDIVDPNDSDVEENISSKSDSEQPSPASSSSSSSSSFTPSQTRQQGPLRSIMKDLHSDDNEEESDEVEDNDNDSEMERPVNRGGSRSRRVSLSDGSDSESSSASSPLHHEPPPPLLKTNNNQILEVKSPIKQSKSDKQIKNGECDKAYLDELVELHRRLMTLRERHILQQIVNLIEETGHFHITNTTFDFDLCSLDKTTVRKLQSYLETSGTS
S100A4 inh HTS – blocks human S100A4 binding to myosin IIA peptide. P26447. S100A4/TAMRA-MyoIIA peptide fluorescence polarization. inhibition, % at 10.7 µM. 0.14% of 360,000 active. AID 652163;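 active = mean inhibition of at least 70% across replicates, with every replicate also reaching that level; inconclusive = mean inhibition reaches 70% but some replicates fall short; inactive = mean inhibition below 70%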
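assay system = human S100A4 monomer with TAMRA-labelled myosin IIA peptide | also added = labelled myosin peptide probe, 5 nM | incubation = 5 min between mix addition and reading | control set = DMSO and TFP controls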
RAD52 inh – blocks human RAD52 DNA annealing | AID 651710 | inhibition, % at 18.7 µM | recombinant RAD52 DNA annealing, FRET fluorescence | 0.46% of 360,000 active;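 active = every replicate showing at least 50% inhibition; inconclusive = mean inhibition at least 50% but not in every replicate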
GSIS activator – primary screen for activators of insulin secretion dependent on glucose, INS-1E cells, GLuc reporter luminescence | INS-1E GLuc reporter insulin secretion, 2-3 h | activation, % at 16.6 µM | 0.61% of 370,000 active;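 active = lowest replicate activation of at least 40%, so every replicate reaches that level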;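 note: 0% = median of neutral control wells and 100% = median of IBMX positive control wells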
* hit, by the source's call; ? = inconclusive; . = not tested or not shown. An excerpt weighted towards active compounds, which were near 1.5% of everything screened.

SMILES	ERAP1 HTS inh	MLL AF4-AF9 inh	S100A4 inh HTS	RAD52 inh	GSIS activator
COC(=O)C1=C(C)NC(=O)NC1c1c(O)ccc2ccccc12 (stereo not given)	-4	-17	1	-13	5
COC(=O)C1=C(C)NC(c2c(O)ccc3ccccc23)C(C(=O)OC)=C1C (stereo not given)	.	.	.	.	53*
COCCCNC(=O)c1cc2c(-c3cccc(OC)c3)nn(C)c2s1	0	-3	-2	17	.
O=C1CN(/N=C/c2ccc([N+](=O)[O-])o2)C(=O)N1	3	25*	-6	-47	.
O=S(=O)(Nc1cccc(-c2cn3c(n2)SCC3)c1)c1ccccc1	46*	5	-6	-21	-14
C[C@H](CO)N1C[C@H](C)[C@H](CN(C)Cc2ccc(C(=O)O)cc2)Oc2ccc(N(C)C)cc2C1=O	.	.	.	.	10
O=C1C=CC(=O)N1c1ccccn1	0	1	7	-18	-19
Cc1ccc(OCC(=O)NNC(=O)CCC(=O)Nc2ccc(C)cc2C)cc1	.	.	.	.	57*
COc1ccccc1-n1cnc2cc(C(=O)NC3CCCC3)ccc21	.	.	.	.	-8
CCOc1ccccc1N(CC(=O)NCCOC)C(=O)CCC(=O)Nc1ccccn1	5	0	6	-12	-8
COc1cc2c(cc1OC)/C(=C/C(=O)OCc1ccccc1)OC2	-1	0	12	-43	8
CCn1c(Cl)c(C=O)s/c1=N\S(=O)(=O)c1ccccc1	0	.	-27	-104	58*
Cc1ccc(S(=O)(=O)N(C)C[C@@H]2Oc3ncc(-c4ccncc4)cc3C(=O)N([C@H](C)CO)C[C@@H]2C)cc1	1	-2	-3	2	18
CN(C)CCCN(C(=O)c1ccc2c(c1)OCCO2)c1nc2cc3c(cc2s1)OCO3	-2	5	-2	22	-2
O=C(CC(F)(F)F)N1C[C@H]2[C@@H](c3ccccc31)[C@@H](CO)N2CC1CCOCC1	4	-4	-5	1	2
O=C1NCCOCc2cn(nn2)CC[C@H]1Cc1ccc(F)cc1	.	.	.	.	-3
CNC(=O)C[C@H]1CC[C@H]2[C@@H](COc3ccc(NC(=O)CN(C)C)cc3C(=O)N2C)O1	.	.	.	.	9
N#Cc1sc2nc3c(c(-c4cccnc4)c2c1N)CCC3	0	.	-8	-17	46*
O=C1Nc2ccccc2-n2nnnc2C1N1CCN(c2ccccn2)CC1 (stereo not given)	-2	.	0	-37	101*
O=C(CCN1CCCCC1)N[C@@H]1CC[C@@H](CCn2cc(-c3ccccc3)nn2)O[C@H]1CO	-1	0	7	15	-3
COc1ccc(C#Cc2ccc([C@H]3[C@H]4CN(C)CCCCN4[C@H]3CO)cc2)cc1	0	5	-9	52*	-2
COc1cccc(NC(=O)C[C@H]2CC[C@H]3[C@H](COc4ccc(NC(=O)C5CCCC5)cc4C(=O)N3C)O2)c1	.	.	.	.	-24
COC(=O)[C@@H]1[C@@H](CO)[C@@H]2Cn3c(ccc(-c4ccccc4)c3=O)[C@@H]2N1C(=O)CC1CC1	8	2	76*	9	4
C[C@@H]1CN([C@H](C)CO)S(=O)(=O)c2ccc(-c3cccc(C#N)c3)cc2O[C@H]1CN(C)C(=O)c1ccc(F)cc1	-2	2	-5	3	-18
CN(C)CCCN(C(=O)c1ccc2c(c1)CCCC2)c1nc2ccc(Cl)cc2s1	1	27*	-3	42	102
SMILES	ERAP1 HTS inh	MLL AF4-AF9 inh	S100A4 inh HTS	RAD52 inh	GSIS activator
Cc1ccccc1CN1[C@@H](CC(C)C)COc2cc(Br)ccc2S1(=O)=O	-1	-2	-1	13	-5
O=C(c1cnccn1)N1CC(=O)N2[C@@H](CO)[C@@H](c3ccc(C#CC4CCCCC4)cc3)[C@@H]2C1	1	1	26	-4	-10
Cc1nn(-c2ccccc2)c2nc(C(F)F)cc(C(F)F)c12	0	-3	-3	-20	70*
Cc1ccc(S(=O)(=O)Nc2ccc(C(=O)NCCCn3ccnc3)cc2)cc1[N+](=O)[O-]	-6	-3	-19	-6	44*
Cc1ccccc1S(=O)(=O)N1CCCCN2[C@H](CO)[C@@H](c3ccc(-c4ccccc4)cc3)[C@H]2C1	-1	0	-2	70*	.
C[C@H](CO)N1C[C@H](C)[C@@H](CN(C)S(C)(=O)=O)Oc2ncc(C#CC3CCCC3)cc2C1=O	0	2	-5	1	-9

Bioassay records deposited in PubChem by Broad Institute.
